According to ChEMBL document CHEMBL1671832, “Discovery of novel cyanamide-based inhibitors of cathepsin C” (ACS Med Chem Lett, 2011):

How the values were obtained:
[1] = Metabolic stability in rat plasma assessed as compound remaining after 30 mins by HPLC analysis; assay type: ADME, cell-free; details: read-out: Stability
Outline: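 Compound was incubated in rat plasma for 30 min, then % compound remaining was determined. Values are the mean of two or more independent assays.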

Cathepsin B = Cathepsin B (Homo sapiens, UniProt P07858); assay: Inhibition of human recombinant cathepsin B after 1 hr
Cathepsin K = molecular target: T1, Cathepsin K (Homo sapiens, UniProt P43235); assay: Inhibition of human recombinant cathepsin K after 1 hr
T1 sequence (P43235 whole entry): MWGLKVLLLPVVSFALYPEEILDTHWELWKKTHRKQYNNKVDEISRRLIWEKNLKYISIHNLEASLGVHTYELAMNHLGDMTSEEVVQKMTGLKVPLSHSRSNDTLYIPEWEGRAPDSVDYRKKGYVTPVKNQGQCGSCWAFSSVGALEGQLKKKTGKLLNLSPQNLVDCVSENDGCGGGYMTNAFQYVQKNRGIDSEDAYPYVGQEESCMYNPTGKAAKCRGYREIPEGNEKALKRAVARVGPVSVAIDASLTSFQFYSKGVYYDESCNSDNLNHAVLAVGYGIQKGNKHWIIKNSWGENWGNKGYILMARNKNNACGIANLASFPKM

Cathepsin S = Cathepsin S (Homo sapiens, UniProt P25774); assay: Inhibition of human recombinant cathepsin S after 1 hr
Procathepsin L = Procathepsin L (Homo sapiens, UniProt P07711); assay: Inhibition of human recombinant cathepsin L after 1 hr
Dipeptidyl peptidase 1 = Dipeptidyl peptidase 1 (Homo sapiens, UniProt P53634); assay: Inhibition of human recombinant cathepsin C after 1 hr
Plasma [2] = assay: Metabolic stability in rat plasma in presence of rat serum albumin; assay type: ADME, cell-free
Plasma [3] = assay: Metabolic stability in rat plasma in presence of broad spectrum esterase inhibitor; assay type: ADME, cell-free
Plasma [4] = assay: Metabolic stability in rat plasma in presence of free cysteine; assay type: ADME, cell-free
Plasma [5] = assay: Metabolic stability in rat plasma in presence of glutathione; assay type: ADME, cell-free
[6] = Plasma clearance in dog at 5 mg/kg, iv and 10 mg/kg, po; assay type: ADME, organism-based, Canis lupus familiaris
[7] = Half life in dog at 5 mg/kg, iv and 10 mg/kg, po; assay type: ADME, organism-based, Canis lupus familiaris; details: in vivo
[8] = Bioavailability in mouse at 5 mg/kg, iv and 20 mg/kg, po; assay type: ADME, organism-based; details: in vivo
[9] = Volume of distribution at steady state in dog at 5 mg/kg, iv and 10 mg/kg, po; assay type: ADME, organism-based, Canis lupus familiaris; details: in vivo, read-out: Vdss
Mus musculus [10] = assay: In vivo inhibition of cathepsin C in C57BL/6J mouse lung homogenates assessed as cleavage of H-Gly-Arg)2 R110 at 30 mg/kg administered intranasally after 0.5 hrs; assay type: functional; design: scale not given: the % may be the effect or the level left
Mus musculus [11] = assay: In vivo inhibition of cathepsin C in C57BL/6J mouse lung homogenates assessed as cleavage of H-Gly-Arg)2 R110 at 30 mg/kg, po after 0.5 hrs; assay type: functional; design: scale not given: the % may be the effect or the level left
Outline: (§1)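 Oral dose of 30 mg/kg to C57BL/6J mice, n = 5 per group. Crude lung homogenate was taken at 0.5, 1.5 and 3 h. Cathepsin C activity was measured by cleavage of (H-Gly-Arg)2 R110 at 10 μM and expressed as % inhibition.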

[12] = Plasma clearance in mouse at 5 mg/kg, iv and 20 mg/kg, po; assay type: ADME, organism-based
Mus musculus [13] = assay: In vivo inhibition of cathepsin C in C57BL/6J mouse lung homogenates assessed as cleavage of H-Gly-Arg)2 R110 at 30 mg/kg administered intranasally after 3 hrs; assay type: functional; design: scale not given: the % may be the effect or the level left
[14] = AUC in dog at 10 mg/kg, po; assay type: ADME, organism-based, Canis lupus familiaris; design: dose 10 mg/kg, route oral; details: plasma
Mus musculus [15] = assay: In vivo inhibition of cathepsin C in C57BL/6J mouse lung homogenates assessed as cleavage of H-Gly-Arg)2 R110 at 30 mg/kg, po after 1.5 hrs; assay type: functional; design: scale not given: the % may be the effect or the level left; outline: as §1
[16] = Volume of distribution at steady state in rat at 1 mg/kg, iv and 2 mg/kg, po; assay type: ADME, organism-based; details: in vivo, read-out: Vdss
[17] = Volume of distribution at steady state in mouse at 5 mg/kg, iv and 20 mg/kg, po; assay type: ADME, organism-based; details: in vivo, read-out: Vdss
Mus musculus [18] = assay: In vivo inhibition of cathepsin C in C57BL/6J mouse lung homogenates assessed as cleavage of H-Gly-Arg)2 R110 at 30 mg/kg, po after 3 hrs; assay type: functional; design: scale not given: the % may be the effect or the level left; outline: as §1
Rattus norvegicus [19] = assay: Bioavailability in rat at 1 mg/kg, iv and 2 mg/kg, po; assay type: ADME, organism-based; details: in vivo
[20] = Bioavailability in dog at 5 mg/kg, iv and 10 mg/kg, po; assay type: ADME, organism-based, Canis lupus familiaris; details: in vivo
Rattus norvegicus [21] = assay: AUC in rat at 2 mg/kg, po; assay type: ADME, organism-based, Plasma; design: dose 2 mg/kg, route oral; details: in vivo
Mus musculus [22] = assay: In vivo inhibition of cathepsin C in C57BL/6J mouse plasma assessed as cleavage of H-Gly-Arg)2 R110 at 30 mg/kg, po after 30 mins; assay type: functional; design: scale not given: the % may be the effect or the level left
Outline: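 Female/male not stated; mice dosed orally at 30 mg/kg (n = 5). Plasma cathepsin C activity was read as cleavage of (H-Gly-Arg)2 R110 substrate at 10 μM, sampled 30 min post-dose as part of a time course.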

[23] = Half life in rat at 1 mg/kg, iv and 2 mg/kg, po; assay type: ADME, organism-based; details: in vivo
Mus musculus [24] = assay: In vivo inhibition of cathepsin C in C57BL/6J mouse lung homogenates assessed as cleavage of H-Gly-Arg)2 R110 at 30 mg/kg administered intranasally after 1.5 hrs; assay type: functional; design: scale not given: the % may be the effect or the level left
[25] = Half life in mouse at 5 mg/kg, iv and 20 mg/kg, po; assay type: ADME, organism-based; details: in vivo

Sequence of Cathepsin S (P25774 whole entry): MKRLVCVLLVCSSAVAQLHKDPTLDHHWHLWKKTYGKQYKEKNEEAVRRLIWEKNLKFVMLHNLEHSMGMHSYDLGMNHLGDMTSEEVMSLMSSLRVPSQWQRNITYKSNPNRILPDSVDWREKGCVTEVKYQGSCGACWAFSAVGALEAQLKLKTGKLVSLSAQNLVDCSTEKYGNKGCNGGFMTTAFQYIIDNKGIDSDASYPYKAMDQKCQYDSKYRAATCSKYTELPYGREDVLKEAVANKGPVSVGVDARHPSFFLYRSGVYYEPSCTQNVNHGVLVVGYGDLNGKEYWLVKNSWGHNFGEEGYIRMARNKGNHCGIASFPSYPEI
Sequence of Dipeptidyl peptidase 1 (P53634 25-134 limits assumed): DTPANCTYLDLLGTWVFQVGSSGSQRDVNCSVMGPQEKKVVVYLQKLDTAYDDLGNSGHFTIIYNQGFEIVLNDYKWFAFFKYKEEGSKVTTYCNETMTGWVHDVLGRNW
Sequence of Dipeptidyl peptidase 1 (P53634 231-394 limits assumed): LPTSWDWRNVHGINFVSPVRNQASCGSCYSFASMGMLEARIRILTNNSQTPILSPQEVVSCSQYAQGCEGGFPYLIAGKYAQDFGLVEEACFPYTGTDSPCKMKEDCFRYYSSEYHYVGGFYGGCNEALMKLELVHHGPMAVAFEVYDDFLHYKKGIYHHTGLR
Sequence of Dipeptidyl peptidase 1 (P53634 395-463 limits assumed): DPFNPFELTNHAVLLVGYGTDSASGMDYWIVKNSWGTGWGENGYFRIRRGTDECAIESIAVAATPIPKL
Sequence of Procathepsin L (P07711 whole entry): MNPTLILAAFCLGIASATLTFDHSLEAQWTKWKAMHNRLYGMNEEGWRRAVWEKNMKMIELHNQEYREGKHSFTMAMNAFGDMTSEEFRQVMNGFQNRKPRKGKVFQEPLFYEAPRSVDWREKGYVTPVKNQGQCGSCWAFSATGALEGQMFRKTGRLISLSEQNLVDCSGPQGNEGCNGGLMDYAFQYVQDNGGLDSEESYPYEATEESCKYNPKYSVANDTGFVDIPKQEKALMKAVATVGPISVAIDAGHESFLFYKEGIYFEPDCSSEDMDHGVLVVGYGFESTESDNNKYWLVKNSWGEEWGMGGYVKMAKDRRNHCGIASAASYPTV

| SMILES | remaining at 0.5 h [1] [%] | IC50 (Cathepsin B) [µM] | IC50 (Cathepsin K) [µM] | IC50 (Cathepsin S) [µM] | IC50 (Procathepsin L) [µM] | IC50 (Dipeptidyl peptidase 1) [µM] | further results |
| --- | --- | --- | --- | --- | --- | --- | --- |
| N#CN1CCC(CCc2ccccc2)C1 (centres undefined) | 13 | 5.01 | 1.26 | 1.58 | 0.631 | 2 |  |
| N#CN1CCCC(CCc2ccccc2)C1 (centres undefined) |  |  | 10 | 7.94 |  | > 25.1 |  |
| N#CN1CC[C@H](NS(=O)(=O)c2ccccc2)C1 | 48 | 3.98 | 0.0316 | 0.501 |  | 0.316 |  |
| N#CN1CC[C@@H](NS(=O)(=O)c2ccccc2)C1 | 30 | 10 | 0.2 | 1.58 |  | 0.316 |  |
| N#CN1CC[C@@H](NC(=O)c2ccc(F)cc2)C1 |  | 3.98 | 0.0631 | 12.6 |  | 2.51 |  |
| N#CN1CC[C@@H](NC(=O)Nc2ccccc2)C1 |  | 1.26 |  | 3.98 | 1.26 | 1 |  |
| N#CN1CC[C@@H](NS(=O)(=O)c2cccc(Br)c2)C1 | 18 | 6.31 | 0.00794 | 0.316 | 0.0398 | 0.00794 | Stability (Plasma [2]): Stable; Stability (Plasma [3]): Stable; Stability (Plasma [4]): Stable; Stability (Plasma [5]): Stable |
| COc1ccc(OC)c(S(=O)(=O)N[C@@H]2CCN(C#N)C2)c1 | 23 | 12.6 | 0.0794 | 2 | 1.26 | 0.01 |  |
| N#CN1CC[C@@H](NS(=O)(=O)c2cc(Br)ccc2Br)C1 | 18 | 1.58 | 0.002 | 0.126 | 0.0251 | < 0.000398 |  |
| O=CN1CC[C@@H](NS(=O)(=O)c2cccc(Br)c2)C1 | 95 | > 25.1 | 5.01 | > 25.1 | 12.6 | > 25.1 |  |
| CC(C)(C)OC(=O)N1CC[C@@H](NS(=O)(=O)c2cccc(Br)c2)C1 | ≥ 100 | > 25.1 | > 25.1 | > 25.1 | > 25.1 | > 25.1 |  |
| C[C@@H]1C[C@@H](NS(=O)(=O)c2cccc(Br)c2)CN1C#N | 45 | > 25.1 | 1 | 15.8 | 2.51 | 15.8 |  |
| COc1ccc(OC)c(S(=O)(=O)N[C@@H]2C[C@@H](C)N(C#N)C2)c1 | 88 | > 25.1 | > 25.1 | > 25.1 | > 25.1 | > 25.1 |  |
| C[C@H]1C[C@@H](NS(=O)(=O)c2cccc(Br)c2)CN1C#N |  | > 25.1 | 0.251 | 3.98 | 3.16 | 0.158 |  |
| COc1ccc(OC)c(S(=O)(=O)N[C@@H]2C[C@H](C)N(C#N)C2)c1 |  | > 25.1 | 0.631 | 15.8 | 3.16 | 0.126 |  |
| C[C@H]1C[C@@H](NS(=O)(=O)c2cc(Br)ccc2Br)CN1C#N | 88 | > 25.1 | 0.0398 | 1 | 0.501 | 0.00316 | clearance [6]: 1.74 L/h/kg; half-life [7]: 42 min; bioavailability [8]: 1%; Vd [9]: 1.3 L/kg; Activity (Mus musculus [10]): 53%; Activity (Mus musculus [11]): 32%; clearance [12]: 0.96 L/h/kg; Activity (Mus musculus [13]): 85%; AUC [14]: 1.18 µg·h/mL; Activity (Mus musculus [15]): 16%; Vd [16]: 3.1 L/kg; Vd [17]: 0.4 L/kg; Activity (Mus musculus [18]): 28%; F (Rattus norvegicus [19]): 8%; bioavailability [20]: 20%; AUC (Rattus norvegicus [21]): 0.007 µg·h/mL; Activity (Mus musculus [22]): 35%; half-life [23]: 12 min; Activity (Mus musculus [24]): 66%; half-life [25]: 12 min |
| N#CN1CCCC1 [CYANO-PYRROLIDINE] |  | > 25.1 | 3.98 | 25.1 | 1.58 | > 25.1 |  |
